Bioassay records from PubChem.
SUMO Mot1 rescue – yeast Mot1-301 growth rescue at high temperature, primary screen, SUMOylation pathway inhibitor project, S. cerevisiae, ATP luminescence, 38.5C | S. cerevisiae Mot1-301 growth rescue; percent above DMSO median, 100 means doubled | growth rescue, % at 18.8 µM | 320,000 compounds, 1% hits | AID 2716, 2010;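 active = every valid replicate shows activation above 250% relative to neutral control wells; inactive = the rest, any valid replicate at or below 250%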
AI-2 QS modul – Vibrio harveyi AI-2 quorum sensing modulators, primary screen, JMH597 strain, luminescence/OD600 ratio; Vibrio harveyi JMH597 AI-2 luminescence/OD600 ratio, 9 h; active compounds read low; strain lacks LuxN and CqsS sensors; 0 = neutral-control median; activity change, % at 7.5 µM; 300,000 compounds, 0.4% hits; AID 2094, 2009; in the data active = activity change below about -75%, passing the limit was not always enough;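 note: luminescence divided by OD600 gain over 9 h not by final OD600 alone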
hERG protect – hERG rescue from dofetilide block, primary screen, cell-based, CHO-hERG, FluxOR thallium flux, dofetilide IC70; dofetilide IC70 present; activation (rescue from dofetilide block), less the hit threshold, % at 10 µM; 310,000 compounds, 0.51% hits;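 active = activation above the mean of controls blocked by dofetilide plus 5 SD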;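 note: thallium influx through hERG after potassium depolarization seen as dye fluorescence rise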
Cl transport mod – KCC2 cotransporter modulators, thallium flux, primary screen, cell-based, HEK293 KCC2, FluoZin-2 fluorescence, MLSMR. B-score of Tl+ flux slope (higher = more flux/activation; lower = inhibition) at 10 µM. 190,000 compounds, 2.2% hits. KCC2 cells, thallium flux FluoZin-2 fluorescence. Solute carrier family 12 member 5 (Homo sapiens), Q9H2X9;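 active = thallium flux slope and its plate-corrected score both differing from the plate sample mean at a set confidence after two filtering rounds, in either direction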;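 note: slope of fluorescence scaled to starting intensity during 10 to 20 s after thallium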
KCNQ1 inh – inhibitors of human KCNQ1 channel, primary screen, cell-based, thallium flux, high-throughput. Potassium voltage-gated channel subfamily KQT member 1 (Homo sapiens), P51787. CHO-K1 KCNQ1, FluxOR thallium flux fluorescence; active compounds read high. B-score at 10 µM. 310,000 compounds, 1.3% hits;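 active = compounds whose thallium flux B-score, printed positive for inhibition, exceeds three library SD while starting fluorescence stays within three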;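 note: channel opened by potassium depolarization with thallium stimulus after 20 min compound exposure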
KCNQ1 pot – potentiators or activators of KCNQ1 channel, primary screen, cell-based, thallium flux, high-throughput; CHO-K1 KCNQ1, thallium flux FluxOR fluorescence; active compounds read high; B-score at 10 µM; 310,000 compounds, 0.35% hits;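 active = fluorescence ratio B-score, a plate-corrected score, at least three library SD, with initial intensity B-score within 5 SD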
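Assay system: stable KCNQ1 CHO-K1 line; medium: assay buffer, equal DMSO in all wells; timing: 90 min dye loading and 20 min compound exposure, both at room temperature; technique: kinetic FluxOR thallium fluorescence, 10-s 1-Hz baseline, 110-s post-stimulus read; read-out basis: B score of baseline-normalized fluorescence ratio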
KCNQ1 inh valid – KCNQ1 potassium channel inhibitors, confirmation, cell-based, Tl flux, duplicate. shares compounds with KCNQ1 inh. KCNQ1 cell line, FluxOR thallium flux fluorescence. inhibition, % at 10 µM. 1,600 compounds, 93% hits. AID 588353, 2011;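 active = primary screen active, with duplicate mean exceeding buffer control mean plus 3 SD of buffer wells, cut at about 28% in these data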
CHO KCNQ1 ctr – thallium flux effects in parental CHO cells, counter-screen for KCNQ1 inhibitor project, cell-based, Tl flux; shares compounds with KCNQ1 inh; parental CHO-K1, FluxOR thallium flux fluorescence ratio; active compounds read low; zero means no signal rise above baseline; AID 588366, 2011; 1,600 compounds, 21% hits; fluorescence ratio (Tl flux) at 10 µM;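 active = mean of duplicate thallium-flux fluorescence ratios in parental host cells more than 5 SD below the buffer control mean, cut at about 0.38 in these data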;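 note: ratio is peak minus minimum fluorescence divided by baseline fluorescence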
KCNQ1 APC inh – KCNQ1 channel inhibitors, confirmation, orthogonal assay, cell-based, automated electrophysiology. shares compounds with KCNQ1 inh. KCNQ1-CHO cells, automated patch clamp current. calls only at 10 µM. 490 compounds, 20% hits;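 active = KCNQ1 current drop exceeding 3 SD of negative control wells, seen in both duplicate runs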;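 note: steady state current during a 2 s step from -80 to +40 mV; negative values mean current inhibition and positive values mean potentiation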
KCNQ2 inh – KCNQ2 channel inhibition, selectivity assay for KCNQ1 inhibitor project, cell-based; shares compounds with KCNQ1 inh; KCNQ2 cells, FluxOR thallium flux fluorescence; inhibition, % at 10 µM; 1,600 compounds, 71% hits; AID 651746, 2012;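 active = mean percent inhibition of the KCNQ2 thallium signal more than 5 SD above the buffer-only control wells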;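 note: KCNQ2 expressed in CHO cells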
Target sequence (O88943 whole entry, looked up): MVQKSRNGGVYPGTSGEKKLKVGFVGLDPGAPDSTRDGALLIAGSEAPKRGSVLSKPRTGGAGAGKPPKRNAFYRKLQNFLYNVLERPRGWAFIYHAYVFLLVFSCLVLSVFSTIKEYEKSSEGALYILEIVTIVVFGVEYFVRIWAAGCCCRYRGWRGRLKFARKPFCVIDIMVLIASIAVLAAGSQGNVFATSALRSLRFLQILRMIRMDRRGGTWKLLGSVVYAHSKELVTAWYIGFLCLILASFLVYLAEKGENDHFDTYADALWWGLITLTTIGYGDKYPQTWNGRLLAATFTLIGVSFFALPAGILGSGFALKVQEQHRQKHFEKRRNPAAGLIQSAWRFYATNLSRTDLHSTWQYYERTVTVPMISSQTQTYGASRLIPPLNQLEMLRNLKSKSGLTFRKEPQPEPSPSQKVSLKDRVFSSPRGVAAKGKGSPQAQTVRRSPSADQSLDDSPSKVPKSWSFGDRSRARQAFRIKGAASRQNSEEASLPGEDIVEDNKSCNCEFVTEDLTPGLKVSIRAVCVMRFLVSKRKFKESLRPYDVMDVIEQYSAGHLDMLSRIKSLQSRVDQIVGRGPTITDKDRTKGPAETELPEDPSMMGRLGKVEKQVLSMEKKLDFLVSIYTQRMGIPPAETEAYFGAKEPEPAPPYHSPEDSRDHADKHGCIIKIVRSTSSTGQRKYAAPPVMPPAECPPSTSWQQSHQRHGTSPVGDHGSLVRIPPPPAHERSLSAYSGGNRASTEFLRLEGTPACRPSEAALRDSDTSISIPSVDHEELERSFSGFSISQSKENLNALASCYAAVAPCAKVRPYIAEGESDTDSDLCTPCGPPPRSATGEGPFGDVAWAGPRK
KCNQ1-KCNE1 inh – KCNQ1/KCNE1 channel inhibition, selectivity assay for KCNQ1 inhibitor project, CHO-K1 cells, thallium flux, FluxOR; shares compounds with KCNQ1 inh; 1,600 compounds, 77% hits; AID 652147, 2013; FluxOR thallium flux fluorescence; inhibition, % at 10 µM;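 active = mean percent inhibition of duplicate wells above the buffer-only control mean plus 3 SD of those controls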
Each line names hits and unclear results; the compound was inactive in the other large screens (follow-up assays come after a bar, where shown). An excerpt weighted towards active compounds, which were near 4.2% of everything screened.

CCOC(=O)c1c(-c2ccc(C)o2)csc1NC(=S)NC(=O)c1ccccc1Br	none (no result: Cl transport mod)
Clc1nssc1=Nc1ccccc1	none (no result: SUMO Mot1 rescue, AI-2 QS modul, hERG protect, KCNQ1 inh, KCNQ1 pot)
COc1cccc(-c2cc3nc(-c4ccccc4)cc(N4CCCC(O)C4)n3n2)c1 (stereo not given)	KCNQ1 inh 9 | KCNQ1 inh valid 85 | CHO KCNQ1 ctr inactive | KCNQ2 inh 134% | KCNQ1-KCNE1 inh 182%
C=CCSc1nc2c(c(C3CC=CCC3)c1C#N)CCC2 (stereo not given)	KCNQ1 inh 6 | KCNQ1 inh valid 88 | CHO KCNQ1 ctr inactive | KCNQ1 APC inh inactive | KCNQ2 inh 101% | KCNQ1-KCNE1 inh 143%
CCn1cc(C(=O)O)c(=O)c2cc(F)c(N3CCN(C(=S)Nc4ccccc4OC)CC3)cc21	none
CC(C)c1noc2ncc(C(=O)c3cc(Cl)cc(Cl)c3O)cc12	KCNQ1 inh 6 (no result: Cl transport mod) | KCNQ1 inh valid 52.0 | CHO KCNQ1 ctr inactive | KCNQ2 inh inactive | KCNQ1-KCNE1 inh inactive
CSc1ccccc1OCc1cc(C(=O)NC(C)c2cnn(C)c2)no1 (stereo not given)	none (no result: Cl transport mod)
O=C(Nc1cccc(Cl)c1)Nc1cc(S(=O)(=O)N2CCCCC2)ccc1Cl	KCNQ1 inh 8 | KCNQ1 inh valid 104.0 | CHO KCNQ1 ctr inactive | KCNQ2 inh 67.0% | KCNQ1-KCNE1 inh 105.0%
CN1c2ccccc2C(C)(C)C12C=Cc1cc(O)ccc1O2 (stereo not given)	KCNQ1 inh 9 (no result: Cl transport mod) | KCNQ1 inh valid 131.5 | CHO KCNQ1 ctr 0.358 | KCNQ2 inh 128.3% | KCNQ1-KCNE1 inh 168.5%
CC(=O)c1c(C)[nH]c(C(=O)Nc2ccc(C)c(S(=O)(=O)Nc3ccc(C)cc3C)c2)c1C	KCNQ1 inh 12 | KCNQ1 inh valid 142 | CHO KCNQ1 ctr inactive | KCNQ1 APC inh inactive | KCNQ2 inh 142% | KCNQ1-KCNE1 inh active
CCOC(=O)c1c(CSC(=N)N)n(C)c2cc(Br)c(OC(C)=O)cc12	KCNQ1 inh 8 | KCNQ1 inh valid 43 | CHO KCNQ1 ctr inactive | KCNQ2 inh 60% | KCNQ1-KCNE1 inh 78%
COc1ccc(Cl)cc1NC(=O)CN1CCN(S(=O)(=O)N2CCCCC2)CC1	none (no result: Cl transport mod)
COC(=O)c1ccc(Cl)c(NC(=O)NC23CC4CC(CC(C4)C2)C3)c1	KCNQ1 inh 10 | KCNQ1 inh valid 131.0 | CHO KCNQ1 ctr inactive | KCNQ2 inh 108.3% | KCNQ1-KCNE1 inh 170.5%
Cc1cc(C)cc(NC(=O)C2CCN(S(=O)(=O)c3ccc4c(c3)NC(=O)C(C)S4)CC2)c1 (stereo not given)	KCNQ1 inh 7 (no result: Cl transport mod) | KCNQ1 inh valid 116.0 | CHO KCNQ1 ctr inactive | KCNQ1 APC inh inactive | KCNQ2 inh 97.7% | KCNQ1-KCNE1 inh 131.0%
Cc1ccc([N+](=O)[O-])cc1NC(=O)c1ccoc1C	none
Cc1cccc(NC(=O)c2cc([N+](=O)[O-])ccc2N2CCCCC2)n1	none
O=C(NC1CCOc2ccccc21)c1ccc(Cl)nc1 (stereo not given)	none (no result: Cl transport mod)
CCOC(=O)N1CCN(C(=O)/C(=C/c2ccc(Br)cc2)NC(=O)c2ccc(OC)cc2)CC1	none
CCOC(=O)c1c(NC(=O)CSc2nnc(-c3c[nH]c4ccccc34)n2C)sc2c1CCCC2	KCNQ1 inh 7 | KCNQ1 inh valid 64 | CHO KCNQ1 ctr inactive | KCNQ2 inh 65% | KCNQ1-KCNE1 inh inactive
CCOc1ccccc1NC(=O)C(OC(=O)c1ccccc1)c1ccccc1 (stereo not given)	KCNQ1 inh 6 | KCNQ1 inh valid 89.5 | CHO KCNQ1 ctr inactive | KCNQ1 APC inh inactive | KCNQ2 inh 107.0% | KCNQ1-KCNE1 inh 126.0%
Cc1ccc(-c2csc(N3CCC(NS(=O)(=O)c4ccc5c(c4)OCCO5)CC3)n2)cc1	KCNQ1 inh 6 | KCNQ1 inh valid 106 | CHO KCNQ1 ctr inactive | KCNQ1 APC inh inactive | KCNQ2 inh 96% | KCNQ1-KCNE1 inh 100%
Clc1ccc(-c2cc3ccccc3[nH]2)cc1	KCNQ1 inh 6 | KCNQ1 inh valid 124.0 | CHO KCNQ1 ctr inactive | KCNQ2 inh inactive | KCNQ1-KCNE1 inh 97.5%
Cc1cc(Cl)ccc1OC(C)C(=O)Nc1ccc(S(=O)(=O)N2CCOCC2)cc1 (stereo not given)	none (no result: Cl transport mod)
COCCSc1ccccc1C(=O)NCc1cccnc1	none
Cc1cccc(NC(=O)CSc2nnc(-c3ccco3)o2)c1C	none
COc1ccccc1C(=O)NC(=S)Nc1ccccc1N1CCCC1	none (no result: Cl transport mod)
COC(=O)c1ccc(NC(=S)NC2CCc3ccccc32)cc1 (stereo not given)	KCNQ1 inh 7 | KCNQ1 inh valid 68 | CHO KCNQ1 ctr inactive | KCNQ2 inh 65% | KCNQ1-KCNE1 inh 58%
CCOC(=O)c1cnc2ccc(OCC)cc2c1N(C)Cc1ccccc1	KCNQ1 inh 6 | KCNQ1 inh valid 148 | CHO KCNQ1 ctr 0.34 | KCNQ2 inh 154% | KCNQ1-KCNE1 inh 198%
O=C(Nc1nc2c(s1)COc1ccccc1-2)c1cccs1	KCNQ1 inh 7 | KCNQ1 inh valid 44 | CHO KCNQ1 ctr inactive | KCNQ2 inh 102% | KCNQ1-KCNE1 inh 64%
